Reference: ChEMBL document CHEMBL1131126, “Naamidine A is an antagonist of the epidermal growth factor receptor and an in vivo active antitumor agent” (J Med Chem, 1998)

Legend:
Format in all cases: functional
Mus musculus = organism: Mus musculus; assay: Selectivity for EGF over insulin receptors
In short: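 Ratio of insulin-stimulated IC50 to EGF-stimulated IC50, both from [3H]thymidine incorporation in EGF receptor-transfected NIH3T3 cells (1 h preincubation, 16 h mitogen stimulation, 1-h label).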

A-431 [1] = assay: In vivo inhibitory activity against A431 tumor implanted in athymic mice at 3.13 mg/kg […]; conditions: Mus musculus
In short: (§1)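 A431 squamous carcinoma cells (EGF receptor-overexpressing) implanted under the kidney capsule of athymic mice, N = 6 per group. Dosed once daily for 5 days starting the day after implantation. Tumor size assessed 7 days after implantation; result given as % inhibition of tumor growth, with deaths counted per group.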

A-431 [2] = assay: In vivo inhibitory activity against A431 tumor implanted in athymic mice at 25 mg/kg […]; conditions: Mus musculus; in short: as §1
A-431 [3] = assay: In vivo inhibitory activity against A431 tumor implanted in athymic mice at 12.5 mg/kg […]; conditions: Mus musculus; in short: as §1
A-431 [4] = assay: In vivo inhibitory activity against A431 tumor implanted in athymic mice at 50 mg/kg […]; conditions: Mus musculus; in short: as §1

Row | Structure (SMILES) | Selectivity (Mus musculus) | inhibition in vivo at 3.13 mg/kg (A-431 [1]) [%] | inhibition in vivo at 25 mg/kg (A-431 [2]) [%] | inhibition in vivo at 12.5 mg/kg (A-431 [3]) [%] | inhibition in vivo at 50 mg/kg (A-431 [4]) [%]
1 | COc1ccc(Cc2cn(Cc3ccc(O)cc3)c(NC3=NC(=O)N(C)C3=O)n2)cc1 | 0.43 |  |  |  | 
2 | COc1ccc(Cc2nc(NC3=NC(=O)N(C)C3=O)n(C)c2Cc2ccc(O)cc2)cc1 | 21 | 35 | 87.4 | 52 | 96.4
3 | COc1ccc(Cc2cn(Cc3ccc(OC)cc3)c(NC3=NC(=O)N(C)C3=O)n2)cc1 | 0.18 |  |  |  | 
